MC4R barr agon – human MC4R agonism via beta-arrestin. P32245. U2OS MC4R beta-arrestin complementation, luminescence; percent of melanotan II response, DMSO zero. activation, % at 8.9 µM. hit rate 0.98% among 360,000. AID 540308;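 active = activation above a per-plate cutoff, the mean activation of sample wells on that plate plus 3 SD, cut at about 8% in these data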
TAAR1 agonist – human TAAR1 agonism. hit rate 0.99% among 360,000. CHO RD-HGA16 TAAR1, Fluo-8 calcium fluorescence; vehicle wells 0%, saturating PEA agonist 100%. activation, % at 3 µM. Q96RJ0;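 active = activation above the mean activation of all test compounds in the run plus 3 SD, cut at about 38% in these data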
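Test system: RD-HGA16 (CHO) cells co-expressing Gα16 and hTAAR1 / Benchmarks: DMSO vehicle as 0%, PEA at EC100 as 100% / Repeats: no replicates (n 1) / Measure: % activation from peak over basal fluorescence ratio, DMSO-to-PEA scaled / Timing: 17-24 h plating, Fluo-8 75 min 37 °C, 30 min RT / Technique: kinetic Fluo-8 calcium fluorescence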
TAAR1 antag – antagonists of human TAAR1; hit rate 1.5% among 360,000; CHO RD-HGA16 TAAR1, Fluo-8 calcium fluorescence, antagonist; inhibition, % at 3 µM;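 active = inhibition above a per-plate cutoff, the mean inhibition of test compounds on that plate plus 3 SD, cut at about 49% in these data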
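System: RD-HGA16 CHO cells with stable hTAAR1 and Gα16 | Probe or stimulus: EC80 β-phenethylamine stimulus | Dosing: 3 µM, single point | Times: Dye loading 75 min at 37 °C, then 30 min room temperature | Measured by: Fluo-8 calcium-sensitive fluorescence | Read-out basis: % inhibition of agonist calcium response | Replicates: n of 1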
MC4R antag cAMP – blocks human MC4R cAMP signaling. inhibition, % at 6.5 µM. hit rate 0.48% among 360,000. MC4R-expressing cells, MTII-stimulated cAMP, LANCE TR-FRET;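 active = inhibition above its plate's cutoff, the mean of tested wells on that plate plus 3 SD, cut at about 29% in these data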
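System: U2OS-MC4R stable cell line; Technique: Eu-cAMP/anti-cAMP TR-FRET, emission 671 nm; Repeats: single well per compound; Also added: Melanotan II; Dosing: one concentration, 6.5 µM nominal; Schedule: 30-min compound, 1-h challenge, 1-h detection, room temperature.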
Beta2AR agonist – human beta-2 adrenergic receptor agonism by FAP; hit rate 0.43% among 340,000; P07550; response, % (concentration not given with the values); AID 504454; Am2.2-beta2AR cells, FAP receptor internalization, flow cytometry;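 active = response above a set limit, near 3 SD of response in nonfluorescent compounds, cut at about 42% in these data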
Target sequence (P07550 whole entry, looked up): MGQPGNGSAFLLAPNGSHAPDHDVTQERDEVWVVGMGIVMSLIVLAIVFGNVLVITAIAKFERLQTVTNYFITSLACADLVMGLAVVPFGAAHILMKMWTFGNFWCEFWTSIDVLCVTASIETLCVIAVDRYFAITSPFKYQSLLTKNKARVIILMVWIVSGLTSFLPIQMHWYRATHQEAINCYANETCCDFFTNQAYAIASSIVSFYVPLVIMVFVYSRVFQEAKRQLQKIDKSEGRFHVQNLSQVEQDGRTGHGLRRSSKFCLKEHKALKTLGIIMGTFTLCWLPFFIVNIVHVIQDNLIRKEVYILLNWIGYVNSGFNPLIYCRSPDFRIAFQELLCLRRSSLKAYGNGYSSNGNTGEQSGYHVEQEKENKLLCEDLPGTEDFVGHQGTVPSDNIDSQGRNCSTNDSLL
m5-HT2A agonist – activates the mouse 5-HT2A serotonin receptor. CHO-K1 mHTR2A beta-arrestin complementation, luminescence; percent of 30 µM serotonin response. activation, % at 7.6 µM. hit rate 0.66% among 360,000. AID 624169;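 active = activation above a run cutoff, the mean activation of all tested compounds plus 3 SD, cut at about 14% in these data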
U2OS cAMP counter – nonselective cAMP signaling inhibitor, MC4R antagonist counter-screen. parental U2OS, forskolin cAMP, LANCE TR-FRET. shares compounds with MC4R antag cAMP. hit rate 26% among 1,600. inhibition, % at 6.5 µM;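 active = mean inhibition over triplicates above the low-control well mean plus 3 SD, set per campaign, cut at about 13% in these data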;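 note: signal is single emission at 671 nm which falls as cellular cAMP rises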
MC4R antag conf – human MC4R cAMP antagonism confirmation. shares compounds with MC4R antag cAMP. MC4R-expressing cells, MTII-stimulated cAMP, TR-FRET. inhibition, % at 6.5 µM. hit rate 27% among 1,600. AID 602195; in the data active = inhibition above about 29%
Of the large screens only hits and unclear results are named; the others gave an inactive call (follow-up assays come after a bar, where shown). In the library only some 4.3% were active in any assay of this set; here they are far more common.

Cc1ccc(CN2CCN(/N=C/C(Br)=C\c3ccccc3)CC2)cc1	none
COC(=O)CSc1nc2ccccc2nc1SCC(=O)OC	MC4R antag cAMP 36 | U2OS cAMP counter inactive | MC4R antag conf inactive
O=C(CSc1ccccn1)N1CCOCC1	MC4R antag cAMP 29 | U2OS cAMP counter inactive | MC4R antag conf inactive
Cc1cc(NC(=O)CSc2nc(-c3ccccc3)c(C#N)c(=O)[nH]2)no1	MC4R antag cAMP 35 | U2OS cAMP counter 26 | MC4R antag conf 50
CC(=O)Nc1ccc(S(=O)(=O)N(C)CC(=O)OC(C)C(=O)NC2(C#N)CCCCC2)cc1 (centres undefined)	none (no result: Beta2AR agonist)
Cc1ccccc1CC(=O)N1CCCC(CNC(=O)c2ccc(F)cc2)C1 (centres undefined)	none
Cc1ccc(S(=O)(=O)NCCC(=O)N2CCC(Cc3ccccc3)CC2)cc1	none
CCC(C)N(Cc1ccc(OC)cc1OC)S(=O)(=O)c1cc(Br)ccc1Br (centres undefined)	none (no result: MC4R barr agon, MC4R antag cAMP, Beta2AR agonist, m5-HT2A agonist)
N#CC(C#N)=Cc1cc2ccccc2nc1N1CCOCC1	none
COc1ccc(C2=Nc3ccccc3N(C(=O)c3ccc(C(F)(F)F)cc3)C2C(=O)NCc2ccccc2)cc1 (centres undefined)	none (no result: MC4R barr agon, MC4R antag cAMP, Beta2AR agonist)
CN(C)c1ccc(-n2cccc2/C=C/[N+](=O)[O-])cc1	MC4R antag cAMP 39 | U2OS cAMP counter inactive | MC4R antag conf 31
CC[N+]1(C)CCC(O)(c2ccc(OC)cc2)C(C(=O)c2ccc(OC)cc2)C1 (centres undefined)	MC4R antag cAMP 29 | U2OS cAMP counter 17 | MC4R antag conf inactive
OC(c1ccc(F)c(F)c1)c1ncc(-c2ccc(Cl)cc2)[nH]1 (centres undefined)	none (no result: Beta2AR agonist)
CCC(C)Nc1nc(Cl)nc(N(C#N)CN2C(=O)c3ccccc3S2(=O)=O)n1 (centres undefined)	MC4R antag cAMP 48 | U2OS cAMP counter 23 | MC4R antag conf 40
COc1cc(S(=O)(=O)n2ccc(C)n2)ccc1Cl	MC4R antag cAMP 29 | U2OS cAMP counter inactive | MC4R antag conf inactive
Cc1cc(NS(=O)(=O)c2ccc(NC(=O)c3oc4ccccc4c3C)cc2)no1	MC4R antag cAMP 29 | U2OS cAMP counter inactive | MC4R antag conf inactive
COc1cccc(NC(=O)C2CCN(S(=O)(=O)c3ccccc3)CC2)c1	none
FC(F)(F)c1ccc2c(c1)nc1n2CCCC1	none
COc1cc(-c2cc(=O)c3ccc(O)cc3o2)cc(OC)c1OC	none (no result: Beta2AR agonist)
CCOC(=O)c1c(NC(=O)COc2cccc3c2CCN(C)C3=O)sc2c1CCC2	MC4R barr agon 8.7, MC4R antag cAMP 30 | U2OS cAMP counter inactive | MC4R antag conf 51
CCN(CC)S(=O)(=O)c1cc(C(=O)Nc2nncs2)c(Cl)cc1Cl	MC4R antag cAMP 43 | U2OS cAMP counter 17 | MC4R antag conf 43
COc1ccc(-c2csc(NC(=O)c3ccc(N4C(=O)CCC4=O)cc3)n2)cc1	MC4R antag cAMP 50 | U2OS cAMP counter 25 | MC4R antag conf 42
Cc1cc(C)cc(N=Cc2[nH]c3ccc(Br)c(Cl)c3c2O)c1	none (no result: Beta2AR agonist)
CCOC(=O)N1C2c3ccccc3C(c3ccccc32)N1C(=O)OCC	none
CCCCN(C(=O)COC(=O)COc1c(C)cc(C)cc1C)c1c(N)n(CCC)c(=O)[nH]c1=O	none
CCCCN(Cc1ccco1)C(=O)C1CCCN(c2ncnc3c2nc2n3CCCCC2)C1 (centres undefined)	MC4R antag cAMP 32 | U2OS cAMP counter inactive | MC4R antag conf inactive
